Measured values reported in ChEMBL document CHEMBL5390295, “Isolinderalactone Ameliorates the Pathology of Alzheimer's Disease by Inhibiting the JNK Signaling Pathway” (2023).
Activity calls are given as the source filed them. No cut-off for these calls is given here.

What was measured:
[1] = test system: PC-12; experiment: Neuroprotective activity against Abeta1-42 induced rat PC12 cells assessed as […] at 1.25 to 10 uM preincubated for 3 hrs followed by Abeta1-42 induction and measured after 24 hrs by MTT assay; assay type: functional, cell-based; settings: dose 1.25-10 µM, time 27.0 hrs
Summary of the method: (§1)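 PC12 cells were seeded at 5×10^3/well and pretreated 3 h with test compound (range or 10 μM), with or without SP600125 1.25 μM for 0.5 h beforehand. Cells were then exposed to 10 μM Aβ1–42 oligomers for 24 h. MTT 0.5 mg/mL was added for 3–4 h, formazan dissolved in DMSO, and absorbance read at 570 nm. Viability is given as % of control.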

[2] = test system: PC-12; experiment: Induction of apoptosis in Abeta1-42 induced rat PC12 cells assessed as early apoptosis at 10 uM preincubated for 3 hrs followed by Abeta1-42 induction and measured after 24 hrs by Annexin V-FITC/PI staining based flow cytometry analysis (reference value: 1.5%); assay type: functional; settings: time 27 hrs
[3] = test system: PC-12; experiment: Induction of apoptosis in Abeta1-42 induced rat PC12 cells assessed as late apoptosis at 10 uM preincubated for 3 hrs followed by Abeta1-42 induction and measured after 24 hrs by Annexin V-FITC/PI staining based flow cytometry analysis (reference value: 0.7%); assay type: functional; settings: time 27 hrs
[4] = test system: PC-12; experiment: Neuroprotective activity against rat PC12 cells assessed as reversal of Abeta1-42 induced Bax expression at 10 uM preincubated for 3 hrs followed by Abeta1-42 induction and measured after 24 hrs by Western blot analysis; assay type: functional, cell-based; settings: time 27.0 hrs
Summary of the method: (§2)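 Aβ1–42 challenge in PC12 cells was 10 μM for 24 h after 3 h pretreatment at 10 μM. SP600125 (1.25 μM) was added 0.5 h before pretreatment where used. Cells were lysed in RIPA and protein measured by BCA. Blotting used PVDF transfer, 5% BSA/TBST block for 2 h, primaries 1:1000 overnight at 4 °C, and HRP secondary for 2 h. Bcl-2/Bax ratio and band intensities were quantified.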

[5] = test system: PC-12; experiment: Neuroprotective activity in rat PC12 cells assessed as reversal of Abeta1-42 decreased in Bcl-2 expression level at 10 uM preincubated for 3 hrs followed by Abeta1-42 induction and measured after 24 hrs by Western blot analysis; assay type: functional, cell-based; settings: time 27.0 hrs; summary of the method: as §2
[6] = test system: PC12; experiment: Restoration of mitochondrial membrane potential in Abeta1-42 induced rat PC12 cells at 10 uM preincubated for 3 hrs followed by Abeta1-42 induction and measured after 24 hrs by JC-1 staining based analysis; assay type: cell-based; settings: time 27.0 hrs
Summary of the method: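 PC12 cells pretreated 3 h, then exposed to 10 μM Aβ1–42 oligomer for 24 h. Cells were loaded with JC-1 (10 μg/mL, serum-free medium) for 30 min at 37 °C and washed twice in PBS. Plate-reader fluorescence was read as red (ex 560/em 595) and green (ex 485/em 535); Δψm = red/green ratio, normalized to control. Mean ± SEM, three experiments.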

[7] = test system: PC-12; experiment: Neuroprotective activity against in Abeta1-42 induced rat PC12 cells assessed as effect on ERK protein level at 10 uM preincubated for 3 hrs followed by Abeta1-42 induction and measured after 24 hrs by Western blot analysis; assay type: functional, cell-based; settings: time 27.0 hrs; summary of the method: as §2
[8] = test system: PC-12; experiment: Neuroprotective activity against Abeta1-42 induced rat PC12 cells assessed as effect on Bcl2/Bax ratio level at 10 uM preincubated for 3 hrs followed by Abeta1-42 induction and measured after 24 hrs in the presence of SP600125 by Western blot analysis; assay type: functional, cell-based; settings: time 27.0 hrs; summary of the method: as §2
[9] = test system: Mus musculus; experiment: Anti-alzheimer activity against APP/PS1 dE9 double transgenic mouse model assessed as increase in time spent in the target quadrant at 10 mg/kg, ip administered once daily for 30 consecutive days measured on day 5 by morris water maze test; assay type: functional, organism-based; settings: time 35.0 day
Summary of the method: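 Female APP/PS1 mice, 10 months old, about 30 g, 10 per group. Dosing was intraperitoneal in 1× PBS, once daily for one month (1 or 10 mg/kg test; 5 mg/kg donepezil). WT and untreated APP/PS1 controls got PBS. Morris water maze: training days 1–4, averaged escape latency. Day-5 probe trial ran 60 s with the platform removed, recording platform crossings and time per quadrant. Mean ± SEM.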

[10] = test system: Mus musculus; experiment: Anti-alzheimer activity in hippocampus of APP/PS1 dE9 double transgenic mouse model assessed as reduction in glial cell aggregation at 1 to 10 mg/kg, ip administered once daily for 30 consecutive days by immunofluorescence staining; assay type: functional, organism-based; settings: dose 1-10 mg/kg, time 30.0 day
Summary of the method: (§3)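 Brains from dosed female APP/PS1 mice (10 months) were fixed in 4% paraformaldehyde at 4 °C for 24–48 h, taken through a sucrose gradient and OCT, and cut into 15 μm sections. Sections were permeabilized with 0.3% Triton X-100, blocked in 10% BSA for 1 h, and incubated with primary antibody overnight at 4 °C (1:200). Secondary was 1:500 for 1 h at 25 °C, with DAPI counterstain and confocal imaging, in triplicate.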

[11] = test system: Mus musculus; experiment: Anti-alzheimer activity in hippocampus of APP/PS1 dE9 double transgenic mouse model assessed as reduction in amyloid beta plaque deposition at 1 to 10 mg/kg, ip administered once daily for 30 consecutive days by immunofluorescence staining; assay type: functional, organism-based; settings: dose 1-10 mg/kg, time 30.0 day; summary of the method: as §3
[12] = test system: Mus musculus; experiment: Anti-alzheimer activity in hippocampus of APP/PS1 dE9 double transgenic mouse model as reduction in neuronal apoptosis at 1 to 10 mg/kg, ip administered once daily for 30 consecutive days by immunofluorescence analysis; assay type: functional, organism-based; settings: dose 1-10 mg/kg, time 30.0 day; summary of the method: as §3
[13] = test system: Mus musculus; experiment: Anti-alzheimer activity in cortex of APP/PS1 dE9 double transgenic mouse model assessed as reduction in neuronal apoptosis at 1 to 10 mg/kg, ip administered once daily for 30 consecutive days by immunofluorescence analysis; assay type: functional, organism-based; settings: dose 1-10 mg/kg, time 30.0 day; summary of the method: as §3
[14] = test system: Mus musculus; experiment: Anti-alzheimer activity in hippocampus of APP/PS1 dE9 double transgenic mouse model assessed as increase in […] at 1 to 10 mg/kg, ip administered once daily for 30 consecutive days […]; assay type: functional, organism-based; settings: dose 1-10 mg/kg, time 30.0 day
Summary of the method: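 Hippocampal tissue from dosed APP/PS1 mice was lysed in RIPA. SOD activity was read by WST-8/xanthine oxidase formazan kit assay and MDA by lipid peroxidation kit, with absorbance on a microplate reader.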

[15] = test system: Mus musculus; experiment: Anti-alzheimer activity in hippocampus of APP/PS1 dE9 double transgenic mouse model assessed as decrease in MDA level at 1 to 10 mg/kg, ip administered once daily for 30 consecutive days […]; assay type: functional, organism-based; settings: dose 1-10 mg/kg, time 30.0 day
[16] = test system: Mus musculus; experiment: Anti-alzheimer activity in hippocampus of APP/PS1 dE9 double transgenic mouse model assessed as increase in the level of Bcl-2 at 10 mg/kg, ip administered once daily for 30 consecutive days by Western blot analysis; assay type: functional, organism-based; settings: time 30.0 day
Summary of the method: (§4)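 Hippocampal homogenates from dosed APP/PS1 mice were extracted in RIPA and protein measured by BCA. Samples were run by SDS electrophoresis, transferred to 0.22 μm PVDF for 90 min, blocked with 5% BSA in TBST for 2 h at RT, and probed with primaries 1:1000 overnight at 4 °C. HRP secondary was applied for 2 h at RT.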

[17] = test system: Mus musculus; experiment: Anti-alzheimer activity in hippocampus of APP/PS1 dE9 double transgenic mouse model assessed as decrease in the level of caspase-3 activation at 10 mg/kg, ip administered once daily for 30 consecutive days by Western blot analysis; assay type: functional, organism-based; settings: time 30.0 day; summary of the method: as §4
[18] = test system: PC-12; experiment: Neuroprotective activity against Abeta1-42 induced rat PC12 cells assessed as increase in cell viability at 10 uM preincubated for 3 hrs followed by Abeta1-42 induction and measured after 24 hrs by MTT assay; assay type: functional, cell-based; settings: time 27.0 hrs; summary of the method: as §1

With `C=C[C@@]1(C)Cc2occ(C)c2[C@@H]2OC(=O)C(=C)[C@@H]21` [ISOLINDERALACTONE] the Activity [1] was “Active”, the Activity [2] was 2% and the Activity [3] was 0.4%. The Activity [4] was “Active”, the Activity [5] was “Active” and the Activity [6] was “Active”. The Activity [7] was “inactive”, the Activity [8] was “inactive” and the Activity [9] was “Active”. The Activity [10] was “Active”, the Activity [11] was “Active” and the Activity [12] was “Active”. The Activity [13] was “Active”, the Activity [14] was “Active” and the Activity [15] was “Active”. For the same compound, the Activity [16] was “Active”, the Activity [17] was “Active” and the Activity [18] was “Active”.
